From ChEMBL document CHEMBL5126601 (ACS Med Chem Lett, 2022)
pIC50, pKd, pKi: −log10 of the molar value. Activity calls are given as the source filed them. The rule behind the calls is not given here.

Legend:
[1] = molecular target: T1, Adenosine receptor A2a (Homo sapiens, UniProt P29274); experiment: Binding affinity to human wild type adenosine A2A receptor expressed in Expi293F cells assessed as dissociation constant by surface plasmon resonance assay
[2] = molecular target: T2, Adenosine receptor A1 (Homo sapiens, UniProt P30542); experiment: Binding affinity to human wild type adenosine A1 receptor expressed in Expi293F cells assessed as dissociation constant by surface plasmon resonance assay
T2 sequence (P30542 whole entry): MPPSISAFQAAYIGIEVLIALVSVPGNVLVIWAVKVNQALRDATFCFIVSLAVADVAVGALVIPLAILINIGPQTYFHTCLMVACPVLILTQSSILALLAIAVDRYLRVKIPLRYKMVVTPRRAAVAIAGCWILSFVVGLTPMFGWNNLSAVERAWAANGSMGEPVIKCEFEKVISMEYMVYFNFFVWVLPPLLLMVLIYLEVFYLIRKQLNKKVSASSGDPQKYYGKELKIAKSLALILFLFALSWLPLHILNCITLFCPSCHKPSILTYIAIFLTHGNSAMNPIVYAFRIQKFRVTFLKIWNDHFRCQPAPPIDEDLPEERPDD

[3] = molecular target: T3, Adenosine receptor A2b (Homo sapiens, UniProt P29275); experiment: Binding affinity to human wild type adenosine A2B receptor expressed in Expi293F cells assessed as dissociation constant by surface plasmon resonance assay
T3 sequence (P29275 whole entry): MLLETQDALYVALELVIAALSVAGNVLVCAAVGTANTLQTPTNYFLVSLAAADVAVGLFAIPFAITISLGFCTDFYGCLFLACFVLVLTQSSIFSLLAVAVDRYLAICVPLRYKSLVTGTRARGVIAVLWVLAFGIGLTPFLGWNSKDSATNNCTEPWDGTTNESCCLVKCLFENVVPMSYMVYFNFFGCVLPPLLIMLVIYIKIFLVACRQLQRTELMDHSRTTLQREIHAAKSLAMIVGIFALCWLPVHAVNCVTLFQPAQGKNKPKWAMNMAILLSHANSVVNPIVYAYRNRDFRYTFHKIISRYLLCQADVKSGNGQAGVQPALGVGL

[4] = molecular target: T4, Adenosine receptor A3 (Homo sapiens, UniProt P0DMS8); experiment: (§1) Binding affinity to human wild type adenosine A3 receptor expressed in Expi293F cells assessed as dissociation constant by surface plasmon resonance assay
T4 sequence (P0DMS8 whole entry): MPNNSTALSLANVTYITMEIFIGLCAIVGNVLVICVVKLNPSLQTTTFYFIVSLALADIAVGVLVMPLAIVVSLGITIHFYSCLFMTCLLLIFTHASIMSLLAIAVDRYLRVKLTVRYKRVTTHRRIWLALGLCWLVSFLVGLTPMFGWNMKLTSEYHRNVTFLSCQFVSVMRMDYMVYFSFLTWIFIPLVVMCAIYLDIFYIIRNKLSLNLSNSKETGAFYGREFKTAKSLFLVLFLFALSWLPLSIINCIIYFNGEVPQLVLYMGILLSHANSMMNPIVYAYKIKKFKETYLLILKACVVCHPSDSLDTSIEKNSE

[5] = molecular target: T1, Adenosine receptor A2a; experiment: Antagonist activity at human adenosine A2A receptor expressed in HEK293T cells assessed as inhibition of EC20 concentration of NECA-induced cAMP accumulation by GloSensor cAMP accumulation assay; assay type: functional, cell-based; details: filed as antagonist
How it was run: (§2)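 HEK293T cells expressing A2A, GloSensor luciferase cAMP read-out; concentration–response curves run against EC20 NECA (3 nM). Data as % of maximum NECA response; mean ± SEM of at least three independent experiments in technical duplicate. Maximum tested concentration 0.63 mM where compound supply was limited; compounds also checked in cells lacking transfected A2A.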

[6] = molecular target: T1, Adenosine receptor A2a; experiment: Binding affinity to human wild type adenosine A2A receptor expressed in Expi293F cells assessed as inhibition constant taken from literature
[7] = molecular target: T1, Adenosine receptor A2a; experiment: Antagonist activity at human adenosine A2A receptor expressed in HEK293T cells assessed as inhibition of EC20 concentration of NECA-induced cAMP accumulation at higher concentration by GloSensor cAMP accumulation assay; assay type: functional, cell-based; details: filed as antagonist; how it was run: as §2
[8] = molecular target: T1, Adenosine receptor A2a; experiment: Allosteric modulator activity at human adenosine A2A receptor expressed in HEK293T cells assessed as stimulation of NECA-induced cAMP accumulation by GloSensor cAMP accumulation assay; assay type: functional, cell-based; details: filed as positive allosteric modulator
How it was run: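 GloSensor cAMP accumulation in HEK293T cells transiently expressing A2A; compound tested for modulation of NECA-stimulated cAMP (EC80 and EC20 NECA), concentrations up to 30 μM. Data as % of maximum NECA response; mean ± SEM of three to four experiments in at least duplicate.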

[9] = molecular target: T1, Adenosine receptor A2a; experiment: Antagonist activity at human adenosine A2A receptor expressed in HEK293T cells assessed as inhibition of EC20 concentration of NECA-induced cAMP accumulation by measuring fold change in potency by GloSensor cAMP accumulation assay; assay type: functional, cell-based; details: filed as antagonist
[10] = molecular target: T5, Adenosine receptor A1 (Homo sapiens) (UniProt P30542); experiment: Binding affinity to human wild type adenosine A1 receptor expressed in Expi293F cells assessed as affinity off-rate by surface plasmon resonance assay
T5 sequence (whole entry): T2 sequence (P30542 whole entry)

[11] = molecular target: T5, Adenosine receptor A1 (Homo sapiens); experiment: Binding affinity to human wild type adenosine A1 receptor expressed in Expi293F cells assessed as affinity on-rate by surface plasmon resonance assay
[12] = molecular target: T1, Adenosine receptor A2a; experiment: Antagonist activity at human adenosine A2A receptor expressed in HEK293T cells assessed as inhibition of 500 nM NECA-induced cAMP accumulation by GloSensor cAMP accumulation assay; details: filed as antagonist
[13] = molecular target: T3, Adenosine receptor A2b; experiment: Binding affinity to human wild type adenosine A2B receptor expressed in Expi293F cells assessed as affinity on-rate by surface plasmon resonance assay
[14] = molecular target: T6, Adenosine receptor A3 (Homo sapiens) (UniProt P0DMS8); experiment: Binding affinity to human wild type adenosine A3 receptor expressed in Expi293F cells assessed as affinity off-rate by surface plasmon resonance assay
T6 sequence (whole entry): T4 sequence (P0DMS8 whole entry)

[15] = molecular target: T1, Adenosine receptor A2a; experiment: Antagonist activity at human adenosine A2A receptor expressed in HEK293T cells assessed as inhibition of EC20 concentration of NECA-induced cAMP accumulation at 0.63 mM by GloSensor cAMP accumulation assay; assay type: functional, cell-based; details: filed as antagonist; how it was run: as §2
[16] = molecular target: T3, Adenosine receptor A2b; experiment: Binding affinity to human wild type adenosine A2B receptor expressed in Expi293F cells assessed as affinity on-rate by surface plasmon resonance assay
[17] = molecular target: T6, Adenosine receptor A3 (Homo sapiens); experiment: Binding affinity to human wild type adenosine A3 receptor expressed in Expi293F cells assessed as affinity on-rate by surface plasmon resonance assay
[18] = molecular target: T6, Adenosine receptor A3 (Homo sapiens); experiment: as §1
[19] = molecular target: Glycogen synthase kinase-3 alpha (Homo sapiens, UniProt P49840); experiment: Inhibition of recombinant human GSKalpha
[20] = molecular target: T7, Adenosine receptor A2b (Homo sapiens) (UniProt P29275); experiment: Binding affinity to human wild type adenosine A2B receptor expressed in Expi293F cells assessed as affinity off-rate by surface plasmon resonance assay
T7 sequence (whole entry): T3 sequence (P29275 whole entry)

[21] = molecular target: T3, Adenosine receptor A2b; experiment: Binding affinity to human wild type adenosine A2B receptor expressed in Expi293F cells assessed as inhibition constant by surface plasmon resonance assay
[22] = tested on: HEK-293T; experiment: Effect on cAMP accumulation in HEK293T cells by GloSensor cAMP accumulation assay; assay type: functional, cell-based; details: Homo sapiens
How it was run: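 HEK293T cells transiently expressing the A2A receptor, with a GloSensor luciferase cAMP read-out. Compound concentration series were tested against NECA at EC80 (500 nM) or EC20 (3 nM), and for agonist activity alone. Cells lacking transfected A2A served as control. Responses are expressed as a percentage of the maximum NECA response, as mean ± SEM of at least three independent experiments in technical duplicate.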

[23] = molecular target: T2, Adenosine receptor A1; experiment: Binding affinity to human wild type adenosine A1 receptor expressed in Expi293F cells assessed as affinity on-rate by surface plasmon resonance assay

T1 sequence (P29274 whole entry): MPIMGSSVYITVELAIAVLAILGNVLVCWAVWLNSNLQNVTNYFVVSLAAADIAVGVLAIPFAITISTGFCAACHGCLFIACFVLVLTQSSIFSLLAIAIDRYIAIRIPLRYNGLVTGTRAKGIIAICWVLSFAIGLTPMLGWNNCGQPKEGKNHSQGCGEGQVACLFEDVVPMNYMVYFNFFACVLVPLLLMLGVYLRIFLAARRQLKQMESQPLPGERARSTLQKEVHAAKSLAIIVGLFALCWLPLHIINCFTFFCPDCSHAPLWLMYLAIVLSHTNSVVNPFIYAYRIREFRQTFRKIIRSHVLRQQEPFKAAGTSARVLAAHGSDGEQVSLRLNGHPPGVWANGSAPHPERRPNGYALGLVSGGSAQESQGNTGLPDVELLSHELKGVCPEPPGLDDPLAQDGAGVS
Sequence of Glycogen synthase kinase-3 alpha (P49840 whole entry): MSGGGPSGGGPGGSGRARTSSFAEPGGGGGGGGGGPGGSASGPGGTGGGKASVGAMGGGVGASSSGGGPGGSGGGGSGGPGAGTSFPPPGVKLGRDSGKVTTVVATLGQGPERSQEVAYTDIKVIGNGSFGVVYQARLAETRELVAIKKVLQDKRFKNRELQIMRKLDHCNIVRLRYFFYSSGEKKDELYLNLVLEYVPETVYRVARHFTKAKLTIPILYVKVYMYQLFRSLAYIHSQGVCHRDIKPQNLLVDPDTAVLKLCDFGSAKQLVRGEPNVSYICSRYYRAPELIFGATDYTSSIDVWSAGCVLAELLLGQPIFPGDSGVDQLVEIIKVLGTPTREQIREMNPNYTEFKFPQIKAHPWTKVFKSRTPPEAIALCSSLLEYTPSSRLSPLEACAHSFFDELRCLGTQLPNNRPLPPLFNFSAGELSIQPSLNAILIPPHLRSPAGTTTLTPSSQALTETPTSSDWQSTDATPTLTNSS

Compound | pKd [1] | pKd [2] | pKd [3] | pKd [4] | other results
Nc1ccc2nnc(-c3ccccc3)n2n1 | 5.95 | 4.64 | 3.92 | 3.80 | Activity [5]: Active
Nc1nc(Nc2ccccc2)nc2c1ncn2[C@@H]1O[C@H](CO)[C@@H](O)[C@H]1O | 8.04 |  |  |  | pKi [6]: 7.12
CC(C)NC(=O)c1cc(-c2ccccc2)[nH]n1 | 4.31 | 4.15 | 3.71 | 4.10 | Activity [7]: Active
Nc1nsc(-c2ccc(Cl)cc2)n1 | 4.66 | 4.68 | 4.35 | 4.44 | Activity [8]: Active; Activity [9]: Active
CC(C)n1ncc2cc(C(=O)NCc3ccco3)cnc21 | 3.68 | 4.57 | 4.10 | 3.40 | 
CS(=O)(=O)c1ccc(C(=O)Nc2cccc(Cl)c2)cc1 | 4.87 | 5.12 | 4.71 | 4.74 | Activity [7]: Active
O=C1NC(=O)C(c2cccc(Cl)c2)=C1Nc1ccc(O)c(Cl)c1 | 6.96 | 5.66 |  |  | K [10]: 0.27 s⁻¹; K [11]: 1.21 10^5/M/s; Activity [9]: Active; Activity [12]: Active
O=C(Nc1ccccc1)Nc1ccccn1 | 4.29 | 4.39 | 4.36 | 4.28 | 
NC(=O)c1ncoc1-c1ccccc1 | 4.50 |  |  |  | 
O=c1cc(NCc2ccccc2)nc2ccccn12 | 3.88 | 3.81 | 3.70 | 3.70 | 
Cn1c(=O)[nH]c2ccccc2c1=O | 4.54 | 4.46 | 3.83 | 4.72 | 
Cc1nn(-c2ccccc2)nc1C(N)=O | 3.39 | 4.11 | 3.85 | 4.00 | 
O=C(NCc1ccccc1)c1ccc2nonc2c1 | 4.00 | 4.04 | 4.66 | 3.74 | 
Fc1ccc(-c2nn3ccccc3c2-c2ccncc2)cc1 [GW434756X] | 5.05 | 8.22 | 6.55 | 6.13 | K [10]: 0.01 s⁻¹; K [11]: 1.63 10^6/M/s; ka [13]: 1.52 10^5/M/s; K [14]: 0.041 s⁻¹; Activity [15]: Active; ka [16]: 1.52 10^5/M/s; Activity [12]: Active
O=C(Nc1n[nH]c2nc(-c3ccco3)c(Br)cc12)C1CC1 | 6.25 | 5.67 |  |  | K [10]: 0.09 s⁻¹; K [11]: 4.25 10^4/M/s; K [14]: 0.041 s⁻¹; Activity [9]: Active
Oc1ncnc2[nH]ncc12 [ALLOPURINOL] | 4.11 |  |  |  | 
Nc1nc(N)c2nccnc2n1 | 5.02 |  |  |  | 
Nc1nncc(-c2ccc(Br)cc2)n1 | 4.30 | 5.96 |  |  | Activity [7]: Active
Nc1nc(-c2ccccc2)ns1 | 3.89 | 4.29 | 4.22 | 4.29 | 
COc1cc(/C=N/Nc2ncnc3c2cnn3-c2ccccc2)ccc1O |  | 5.92 |  |  | Activity [1]: Active; K [10]: 0.06 s⁻¹; K [11]: 5.33 10^4/M/s; Activity [17]: Active; Activity [18]: Active; pIC50 [19]: 7.00; Activity [9]: Active
Nc1nc(N)nc(-c2ccccc2)n1 [BENZOGUANAMINE] | 5.82 | 5.66 | 3.97 | 3.98 | Activity [5]: Active
N#Cc1c(N)nc(SCc2ncc[nH]2)c(C#N)c1-c1ccc(O)cc1 |  |  | 7.11 |  | ka [13]: 1.1 10^5/M/s; K [20]: 0.0086 s⁻¹; pKi [21]: 7.92
CCNC(=O)[C@H]1O[C@@H](n2cnc3c(N)ncnc32)[C@H](O)[C@@H]1O |  |  |  |  | Activity [22]: Active
O[C@H]1CC[C@H](Nc2nc(-c3ccccc3)nc3[nH]ccc23)CC1 |  | 8.26 |  |  | K [10]: 0.0034 s⁻¹; K [11]: 6.27 10^5/M/s; ka [23]: 6.27 10^5/M/s
Nc1nsc(-c2ccccc2)n1 | 3.86 | 3.91 | 3.97 | 3.99 | 
